Experimental findings from ChEMBL document CHEMBL4017549, “Structural Basis of Inhibition of ERα-Coactivator Interaction by High-Affinity N-Terminus Isoaspartic Acid Tethered Helical Peptides” (J Med Chem, 2017) are described below.

The nature of series [1]: Drug uptake in human MCF7 cells at 5 uM after 3 hrs in presence of 10 nM E2 by DAPI-staining based confocal laser scanning microscopic analysis. As to conditions: mcf7, 3 h; call rule not given here.
In series [2] the target is T1, Progesterone receptor (Homo sapiens, UniProt P06401).
T1 sequence (P06401 whole entry): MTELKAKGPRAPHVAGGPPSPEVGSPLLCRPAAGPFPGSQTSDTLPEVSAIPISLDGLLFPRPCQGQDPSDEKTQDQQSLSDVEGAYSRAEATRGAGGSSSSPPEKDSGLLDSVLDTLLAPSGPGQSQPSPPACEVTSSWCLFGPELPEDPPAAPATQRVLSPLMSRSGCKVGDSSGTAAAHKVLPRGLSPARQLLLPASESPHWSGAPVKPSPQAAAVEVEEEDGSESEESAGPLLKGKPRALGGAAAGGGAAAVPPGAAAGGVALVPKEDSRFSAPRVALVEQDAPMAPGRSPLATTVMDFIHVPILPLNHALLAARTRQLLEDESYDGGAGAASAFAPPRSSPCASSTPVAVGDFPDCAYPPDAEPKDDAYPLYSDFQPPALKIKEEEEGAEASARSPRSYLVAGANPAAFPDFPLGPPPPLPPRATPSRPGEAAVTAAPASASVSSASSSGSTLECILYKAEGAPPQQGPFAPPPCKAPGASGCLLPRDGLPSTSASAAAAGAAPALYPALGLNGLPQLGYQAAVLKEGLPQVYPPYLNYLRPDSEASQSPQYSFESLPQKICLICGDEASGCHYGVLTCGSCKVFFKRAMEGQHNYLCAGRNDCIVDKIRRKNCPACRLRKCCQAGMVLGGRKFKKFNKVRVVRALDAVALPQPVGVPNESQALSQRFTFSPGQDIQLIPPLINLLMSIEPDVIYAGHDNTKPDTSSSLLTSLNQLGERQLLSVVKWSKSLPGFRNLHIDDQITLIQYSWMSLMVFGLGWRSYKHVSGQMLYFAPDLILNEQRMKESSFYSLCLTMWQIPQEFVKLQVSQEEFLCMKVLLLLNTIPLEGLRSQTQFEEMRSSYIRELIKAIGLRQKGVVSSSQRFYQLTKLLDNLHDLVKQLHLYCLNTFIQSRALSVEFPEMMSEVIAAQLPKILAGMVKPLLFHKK
Kind of series: Binding affinity to recombinant human GST-tagged PGR LBD (678 to 933 residues) expressed in Escherichia coli BL21 star(DE3) after 40 mins in presence of progesterone by fluorescence polarization assay. In a few lines: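 FITC-labelled peptide at 10 nM final with increasing GST-PgR LBD in 20 mM Tris-HCl pH 8.0, 150 mM NaCl, 5% glycerol, 1 mM TCEP plus 10 μM progesterone. 40 min dark incubation, polarization at 298 K (ex 480/em 535 nm). KD by nonlinear regression against protein concentration.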
For orientation: Fluorescence polarisation rises when a labelled molecule tumbles more slowly, as on binding a larger partner.

The term Kd denotes the free concentration of one partner at which half of the binding sites on the other are occupied at equilibrium, for simple one-to-one binding. With `CC[C@H](C)[C@@H]1NC(=O)C[C@H](NC(=O)[C@H](CCCNC(=N)N)NC(=O)CCNC(=S)Nc2ccc3c(c2)C(=O)OC32c3ccc(O)cc3Oc3cc(O)ccc32)C(=O)NCC(C(=O)N[C@@H](CCCNC(=N)N)C(=O)NC(CC(C)(C)C)C(=O)NC(CC(C)(C)C)C(=O)N[C@@H](CCC(N)=O)C(N)=O)NC(=O)C(CC(C)(C)C)NC1=O` (some centres not stated), in series [1], the Drug uptake entry is listed as “Active”. In series [2], the equilibrium dissociation constant (Kd) amounted to 248 nM.
